Test results reported in ChEMBL document CHEMBL1153764, “A facile one-pot green synthesis and antibacterial activity of 2-amino-4H-pyrans and 2-amino-5-oxo-5,6,7,8-tetrahydro-4H-chromenes” (2009).
In brackets after ≈: the same amount, converted by molar mass.

Legend:
Format in all cases: functional
[1] = test system: Staphylococcus aureus; assay: Antibacterial activity against Staphylococcus aureus MTCC 1144 after 12 to 16 hrs
Summary of the method: (§1)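 Tube broth dilution MIC. Tubes were inoculated with the bacterial strain and incubated 12–16 h. Growth was scored visually: a turbid tube means growth, a clear tube means no growth. MIC is the lowest concentration with no growth.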

[2] = test system: Pseudomonas putida; assay: Antibacterial activity against Pseudomonas putida MTCC 1072 after 12 to 16 hrs; summary of the method: as §1
[3] = test system: Pseudomonas putida; assay: Antibacterial activity against Pseudomonas putida MTCC 1072 at 64 ug/ml after 16 hrs by disc diffusion method; settings: MTCC 1072, 16 h, read-out: IZ
Summary of the method: (§2)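 Disc diffusion zone-of-inhibition assay. The bacterial isolate was spread evenly over the surface of an agar plate. A filter disc loaded with a known amount of compound was placed on the surface, and the compound diffused into the surrounding agar. Plates were incubated 16 h until a bacterial lawn formed, and the zone of inhibition around the disc was then assessed.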

[4] = test system: Escherichia coli; assay: Antibacterial activity against Escherichia coli MTCC 41 at 128 ug/ml after 16 hrs by disc diffusion method; settings: MTCC 41, 16 h, read-out: IZ; summary of the method: as §2
[5] = test system: Staphylococcus aureus; assay: Antibacterial activity against Staphylococcus aureus MTCC 1144 at 64 ug/ml after 16 hrs by disc diffusion method; settings: MTCC 1144, 16 h, read-out: IZ; summary of the method: as §2
[6] = test system: Staphylococcus aureus; assay: Antibacterial activity against Staphylococcus aureus MTCC 1144 at 128 ug/ml after 16 hrs by disc diffusion method; settings: MTCC 1144, 16 h, read-out: IZ; summary of the method: as §2
[7] = test system: Pseudomonas putida; assay: Antibacterial activity against Pseudomonas putida MTCC 1072 at 128 ug/ml after 16 hrs by disc diffusion method; settings: MTCC 1072, 16 h, read-out: IZ; summary of the method: as §2
[8] = test system: Escherichia coli; assay: Antibacterial activity against Escherichia coli MTCC 41 after 12 to 16 hrs; summary of the method: as §1
[9] = test system: Escherichia coli; assay: Antibacterial activity against Escherichia coli MTCC 41 at 64 ug/ml after 16 hrs by disc diffusion method; settings: MTCC 41, 16 h, read-out: IZ; summary of the method: as §2

Row | Compound | MIC [1] [µg/mL] | MIC [2] [µg/mL] | zone of inhibition at 64 µg/mL [3] [mm] | zone of inhibition at 128 µg/mL [4] [mm] | zone of inhibition at 64 µg/mL [5] [mm] | zone of inhibition at 128 µg/mL [6] [mm] | zone of inhibition at 128 µg/mL [7] [mm] | MIC [8] [µg/mL] | zone of inhibition at 64 µg/mL [9] [mm]
1 | CCOC(=O)C1=C(C)OC(N)=C(C#N)C1c1ccc([N+](=O)[O-])cc1 (stereo not drawn) | > 128 | > 128 | < 1 | < 1 | < 1 | < 1 | < 1 | > 128 | < 1
2 | CC1(C)CC(=O)C2=C(C1)OC(N)=C(C#N)C2c1ccc(Cl)cc1 (stereo not drawn) | 128 (≈ 389 µM) | 128 (≈ 389 µM) | > 2 | > 3 | > 2 | > 3 | > 3 | 128 (≈ 389 µM) | > 2
3 | Cc1ccc(C2C(C#N)=C(N)OC3=C2C(=O)CC(C)(C)C3)cc1 (stereo not drawn) | > 128 | 128 (≈ 415 µM) | > 2 | > 2 | > 2 | > 2 | > 3 | > 128 | > 2
4 | CC1(C)CC(=O)C2=C(C1)OC(N)=C(C#N)C2c1cccc(O)c1 (stereo not drawn) | > 128 | 64 (≈ 206 µM) | > 3 | > 3 | > 2 | > 2 | > 3 | 128 (≈ 412 µM) | > 2
5 | CC1(C)CC(=O)C2=C(C1)OC(N)=C(C#N)C2c1ccccc1 (stereo not drawn) | > 128 | > 128 | > 2 | > 2 | < 1 | < 1 | > 2 | > 128 | < 1
6 | COc1ccc(C2C(C#N)=C(N)OC3=C2C(=O)CC(C)(C)C3)cc1 (stereo not drawn) | > 128 | 128 (≈ 395 µM) | > 2 | > 3 | > 2 | > 2 | > 3 | 64 (≈ 197 µM) | > 3
7 | CC1(C)CC(=O)C2=C(C1)OC(N)=C(C#N)C2c1cccc([N+](=O)[O-])c1 (stereo not drawn) | 128 (≈ 377 µM) | 128 (≈ 377 µM) | < 1 | > 3 | > 2 | > 3 | > 3 | 128 (≈ 377 µM) | < 1
8 | CC1(C)CC(=O)C2=C(C1)OC(N)=C(C#N)C2c1ccc([N+](=O)[O-])cc1 (stereo not drawn) | 64 (≈ 189 µM) | 128 (≈ 377 µM) | < 1 | > 3 | > 3 | > 3 | > 3 | 64 (≈ 189 µM) | > 3
9 | CCOC(=O)C1=C(C)OC(N)=C(C#N)C1c1cccc([N+](=O)[O-])c1 (stereo not drawn) | > 128 | > 128 | < 1 | < 1 | < 1 | < 1 | < 1 | > 128 | < 1
10 | CCOC(=O)C1=C(C)OC(N)=C(C#N)C1c1ccccc1 (stereo not drawn) | 128 (≈ 450 µM) | 128 (≈ 450 µM) | < 1 | > 3 | < 1 | > 3 | > 3 | 64 (≈ 225 µM) | > 3
11 | CCOC(=O)C1=C(C)OC(N)=C(C#N)C1c1cccc(Cl)c1 (stereo not drawn) | 128 (≈ 402 µM) | 128 (≈ 402 µM) | < 1 | > 3 | < 1 | > 3 | > 3 | 128 (≈ 402 µM) | < 1
12 | CCOC(=O)C1=C(C)OC(N)=C(C#N)C1c1ccc(Cl)cc1 (stereo not drawn) | > 128 | > 128 | < 1 | < 1 | < 1 | < 1 | < 1 | > 128 | < 1
13 | CCOC(=O)C1=C(C)OC(N)=C(C#N)C1c1ccc(C)cc1 (stereo not drawn) | > 128 | > 128 | < 1 | < 1 | < 1 | < 1 | < 1 | > 128 | < 1
14 | CCOC(=O)C1=C(C)OC(N)=C(C#N)C1c1cccc(O)c1 (stereo not drawn) | > 128 | 128 (≈ 426 µM) | < 1 | < 1 | < 1 | < 1 | > 3 | > 128 | < 1
15 | CCOC(=O)C1=C(C)OC(N)=C(C#N)C1c1ccc(OC)cc1 (stereo not drawn) | 128 (≈ 407 µM) | 128 (≈ 407 µM) | < 1 | > 3 | < 1 | > 3 | > 3 | 128 (≈ 407 µM) | < 1
16 | CC1(C)S[C@@H]2[C@H](NC(=O)[C@H](N)c3ccccc3)C(=O)N2[C@H]1C(=O)O [AMPICILLIN] | – | > 256 | 0 | > 5 | > 5 | > 5 | 0 | 16 (≈ 45.8 µM) | > 5
